For series [1], the system named is Mus musculus. The series can be described thus: Antinociceptive activity in sc dosed CD-1 mouse assessed as inhibition of acetic acid-induced writhing treated 30 mins prior to test followed by acetic acid challenge measured for 10 mins starting 5 mins post acetic acid challenge. It is filed as functional. In short, it runs like this: (§1)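 Male CD1 mice (30–35 g, 6–8 weeks) given compound or saline sc at 10 μL/g. […] ED50 by Litchfield–Wilcoxon from dose–response. Doses expressed as salts; ≥5 mice per group, each used once.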

For series [2], the target named is Kappa-type opioid receptor (Homo sapiens) (UniProt P41145). The series can be described thus: Agonist activity at human kappa opioid receptor expressed in CHO cell membranes after 60 mins by [35S]GTPgammaS binding assay relative to U69,593. It counts as functional. The method in brief:
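Membranes (8–15 μg) from CHO cells stably expressing human KOP, in 20 mM HEPES, 10 mM MgCl2, 100 mM NaCl, pH 7.4. Incubated with 0.05 nM [35S]GTPγS, 10 μM GDP and graded compound for 60 min at 25 °C. Nonspecific binding with 10 μM GTPγS; basal binding without ligand. Filtered and counted. Efficacy given as % stimulation relative to U69,593. Duplicates, ≥3 experiments.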

Series [3] deals with Mus musculus. The series is described as follows: Toxicity in CD-1 mouse assessed as motor impairment at 7.5 mg/kg, sc treated 30 mins prior to test by rotarod test. It counts as organism-based. Conditions: in vivo, 0.5 h.
Series [4] relates to Mus musculus. The series is described as follows: Antinociceptive activity in CD-1 mouse assessed as inhibition of acetic acid-induced writhing at […], sc treated 30 mins prior to test followed by acetic acid challenge measured for 10 mins starting 5 mins post acetic acid challenge in presence of KOP receptor antagonist nor-BNI. It is filed as functional, organism-based.
Series [5] deals with Mus musculus. The series is described as follows: Toxicity in CD-1 mouse assessed as motor impairment at 5 mg/kg, sc treated 30 mins prior to test by rotarod test. It counts as organism-based. Conditions: in vivo, 0.5 h.
The subject of series [6] is Mus musculus. The series can be described thus: Toxicity in CD-1 mouse assessed as motor impairment at 5 to 10 mg/kg, sc treated 30 mins prior to test by rotarod test. It is filed as organism-based. The conditions noted are these: in vivo, 0.5 h.
The test system of series [7] is Mus musculus. The series can be described thus: Antinociceptive activity in CD-1 mouse assessed as inhibition of acetic acid-induced writhing at 1 mg/kg, sc treated 30 mins prior to test followed by acetic acid challenge measured for 10 mins starting 5 mins post acetic acid challenge in presence of KOP receptor antagonist nor-BNI. It is filed as functional, organism-based. In short, it runs like this: (§2)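 Writhing test in male CD1 mice: nor-BNI 20 mg/kg sc given 24 h before sc test compound. Acetic acid 0.6% ip at 25 min after compound; writhes counted for 10 min. Inhibition calculated as % reduction against saline controls. ≥5 mice per group.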

For series [8], the system named is Mus musculus. The series is described as follows: Toxicity in CD-1 mouse assessed as motor impairment at […], sc treated 30 mins prior to test by rotarod test. It is filed as organism-based. The conditions noted are these: in vivo, 0.5 h.
The test system of series [9] is Mus musculus. The series can be described thus: Toxicity in CD-1 mouse assessed as motor impairment at 10 to 20 mg/kg, sc treated 30 mins prior to test by rotarod test. It counts as organism-based. Conditions: in vivo, 0.5 h.
In series [10] the test system is Mus musculus. The series is described as follows: Antinociceptive activity in CD-1 mouse assessed as inhibition of acetic acid-induced writhing at 5 mg/kg, sc treated 30 mins prior to test followed by acetic acid challenge measured for 10 mins starting 5 mins post acetic acid challenge in presence of KOP receptor antagonist nor-BNI. It is filed as functional, organism-based. In short, it runs like this:
as §2

Series [11] concerns Mus musculus. The series is described as follows: In vivo antagonist activity at kappa opioid receptor in CD-1 mouse assessed as reversal of U50,488-induced inhibition of acetic acid-mediated writhing at 10 mg/kg, sc treated 15 mins prior to U50,488 measured for 10 mins starting 5 mins post acetic acid challenge. It counts as functional, organism-based. In short, it runs like this:
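Male CD1 mice received test compound 10 mg/kg sc, then U50,488 2 mg/kg sc 15 min later. Acetic acid 0.6% ip given 25 min after U50,488 dosing; writhes counted for 10 min. Compared with saline controls. ≥5 mice per group, sc volume 10 μL/g.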

For series [12], the system named is Mus musculus. The series can be described thus: Antinociceptive activity in CD-1 mouse assessed as inhibition of acetic acid-induced writhing at 10 mg/kg, sc treated 30 mins prior to test followed by acetic acid challenge measured for 10 mins starting 5 mins post acetic acid challenge. It counts as functional, organism-based. In short, it runs like this: as §1

The target of series [13] is Kappa-type opioid receptor (Homo sapiens) (UniProt P41145).
Kappa-type opioid receptor (Homo sapiens), sequence (P41145 whole entry): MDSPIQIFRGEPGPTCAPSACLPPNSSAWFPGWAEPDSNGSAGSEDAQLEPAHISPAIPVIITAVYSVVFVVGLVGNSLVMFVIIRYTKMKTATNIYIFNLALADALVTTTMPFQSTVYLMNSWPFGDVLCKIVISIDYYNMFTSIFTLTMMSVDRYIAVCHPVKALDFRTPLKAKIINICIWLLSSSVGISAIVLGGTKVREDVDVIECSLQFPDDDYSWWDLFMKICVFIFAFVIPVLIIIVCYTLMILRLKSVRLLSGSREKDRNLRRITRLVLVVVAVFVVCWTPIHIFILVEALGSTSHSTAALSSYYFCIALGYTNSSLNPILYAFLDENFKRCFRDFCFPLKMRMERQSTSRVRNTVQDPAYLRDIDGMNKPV
The test system of series [14] is Mus musculus. The series is described as follows: Toxicity in CD-1 mouse assessed as motor impairment at 15 mg/kg, sc treated 30 mins prior to test by rotarod test. It is filed as organism-based. Conditions: in vivo, 0.5 h.

Calls of active or inactive are those of the source. No cut-off for these calls is given here.

Regarding `Oc1cccc(CCN(CCc2cccc(O)c2)CC2CCC2)c1`, the inhibition entry in the series on Mus musculus [1] is “Dose-dependent effect”.
As to `Oc1cccc(CCN(CCc2ccccc2)Cc2ccccc2)c1`, the inhibition entry with Mus musculus [1] was “Dose-dependent effect”. This compound came in with an Efficacy in series [2] of 79.5%.
For `Oc1cccc(CCN(CCc2cccc(O)c2)CC2CCCC2)c1`, in that order: “Dose-dependent effect” and 80.4%.
Consider `Cl.Oc1cccc(CCN(CCc2ccccc2)CC2CCCCC2)c1F`, for which the inhibition entry in the series with Mus musculus [1] is “Dose-dependent effect”. The Activity entry with Mus musculus [3] is “Non-Toxic”. For the same compound, the Efficacy in series [2] amounted to 88.9%.
Turning to `Cl.Oc1cccc(CCN(CCc2ccccc2)CC2CCCCC2)c1`, the inhibition result in the series on Mus musculus [1] is “Dose-dependent effect”. For the same compound, in the series on Mus musculus [4], the inhibition result is “inactive”. In addition, in the series with Mus musculus [5], the Activity result is given as “Non-Toxic”.
For the compound `CC(C)CCN(CCc1cccc(O)c1)CCc1cccc(O)c1`, in the series on Mus musculus [1], the inhibition result is “Dose-dependent effect”.
Still for that read-out and setting: in the case of `CC(C)CCN(CCc1ccccc1)CCc1cccc(O)c1` it was “Dose-dependent effect”.
For `Oc1cccc(CCN(CCc2ccccc2)CC2CCC2)c1`, in the series on Mus musculus [6], the Activity result was “Non-Toxic”.
For the compound `Oc1cccc(CCN(CCc2cccc(O)c2)CC2CCCCC2)c1`, the inhibition entry in the series on Mus musculus [1] was “Dose-dependent effect”. This compound came in with an Efficacy in series [2] of 91.1%.
As to `Oc1cccc(CCN(CCc2cccc(O)c2)CC2CC2)c1`, the inhibition entry in the series with Mus musculus [1] was “Dose-dependent effect”.
Same read-out and setting: with `Oc1ccc(CCN(CCc2cccc(O)c2F)CC2CCC2)cc1` the entry was “Dose-dependent effect”.
For `Cl.Oc1cccc(CCN(CCc2ccccc2)CC2CCCC2)c1`, the inhibition entry in the series on Mus musculus [7] is “inactive”. The inhibition result with Mus musculus [1] is “Dose-dependent effect”. The Activity entry with Mus musculus [8] is listed as “Non-Toxic”. This compound returned an Efficacy in series [2] of 82.8%.
For the compound `C=CCN(CCc1ccc(O)cc1)CCc1cccc(O)c1`, the Efficacy in series [2] was found to be 29.8%.
Consider `Oc1cccc(CCN(CCc2cccc(O)c2F)CC2CCC2)c1`, for which, in the series on Mus musculus [1], the inhibition result is “Dose-dependent effect”.
Turning to `Oc1cccc(CCN(CCc2ccccc2)CC2CC2)c1`, in the series on Mus musculus [1], the inhibition entry is “Dose-dependent effect”. Further, the Activity entry in the series on Mus musculus [9] is recorded as “Non-Toxic”. Further, the inhibition result with Mus musculus [10] is “inactive”.
As to `Oc1ccc(CCN(CCc2cccc(O)c2)CC2CCC2)cc1`, the inhibition result with Mus musculus [1] is “Dose-dependent effect”.
In the case of `Oc1ccc(CCN(CCc2cccc(O)c2)CC2CC2)cc1`, the inhibition result in the series with Mus musculus [11] was “Active”. Further, the inhibition entry with Mus musculus [12] is “inactive”. The compound further came in with a Ke in series [13] of 24.3 nM.
For `Oc1ccc(CCN(CCc2cccc(O)c2)CC2CCCCC2)cc1`, the inhibition entry in the series on Mus musculus [1] was “Dose-dependent effect”. In addition, the Efficacy in series [2] stood at 84.3%.
Consider `Cl.Oc1cccc(CCN(CCc2ccccc2)CC2CCC2)c1F`, for which the inhibition entry in the series on Mus musculus [1] was “Dose-dependent effect”. Besides, in the series on Mus musculus [14], the Activity entry was “Non-Toxic”. In series [2], this compound showed an Efficacy of 66.1%.
Regarding `c1ccc(CCN(CCc2ccccc2)CC2CCC2)cc1`, in series [2], the Efficacy amounted to 91.9%.

Values taken from ChEMBL document CHEMBL4017505 (J Med Chem, 2017).
